Assay results from ChEMBL document CHEMBL1152927, “Diterpene glycosides from the seeds of Pharbitis nil” (J Nat Prod, 2009).

Key:
Format in all cases: functional, cell-based
A549 = experiment: Cytotoxicity against human A549 cells by SRB assay
Summary of the method: (§1)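 Sulforhodamine B (SRB) assay against cultured human cancer cell lines, run at the Korea Research Institute of Chemical Technology. Cytotoxicity is reported as IC50 in µM.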

SK-OV-3 = experiment: Cytotoxicity against human SKOV3 cells by SRB assay; summary of the method: as §1
SK-MEL-2 = experiment: Cytotoxicity against human SK-MEL-2 cells by SRB assay; summary of the method: as §1
HCT-15 = experiment: Cytotoxicity against human HCT15 cells by SRB assay; summary of the method: as §1

Compound	IC50 (A549) [µM]	IC50 (SK-OV-3) [µM]	IC50 (SK-MEL-2) [µM]	IC50 (HCT-15) [µM]
C[C@@]12CCC[C@@](C)(C(=O)O)[C@H]1[C@H](O)[C@H](O)[C@@]13C[C@H](CC[C@@H]21)[C@](O)(CO)C3	> 30	> 30	> 30	> 30
C[C@@]12CCC[C@@](C)(C(=O)O)[C@H]1[C@H](O)[C@H](O)[C@@]13C[C@H](CC[C@@H]21)[C@@](O)(CO)C3	> 30	> 30	> 30	> 30
C[C@]12CCC[C@@]3(C)C(=O)O[C@@H]([C@H](O)[C@@]45C[C@H](CC[C@@H]14)[C@](O)(CO)C5)[C@@H]23	> 30	> 30	> 30	> 30
COc1cccc2c1C(=O)c1c(O)c3c(c(O)c1C2=O)C[C@@](O)(C(=O)CO)C[C@@H]3O[C@H]1C[C@H](N)[C@H](O)[C@H](C)O1 [DOXORUBICIN]		0.056	0.117	0.164
C=C1C[C@]23C[C@@H]1CC[C@H]2[C@]1(C)CCC[C@@](C)(C(=O)O[C@@H]2O[C@H](CO)[C@@H](O)[C@H](O)[C@H]2O)[C@H]1C[C@@H]3O [PHARBOSIDE A]	> 30	> 30	> 30	> 30
C=C1C[C@]23C[C@@H]1CC[C@H]2[C@]1(C)CCC[C@@](C)(C(=O)O[C@@H]2O[C@H](CO)[C@@H](O)[C@H](O)[C@H]2O)[C@H]1C[C@H]3O [PHARBOSIDE B]	> 30	> 30	> 30	> 30
COC(=O)[C@]1(C)CCC[C@@]2(C)[C@@H]3CC[C@H]4C[C@]3(C[C@@]4(CO)O[C@@H]3O[C@H](CO)[C@@H](O)[C@H](O)[C@H]3O)[C@@H](O)[C@@H](O)[C@@H]21 [PHARBOSIDE C]	> 30	> 30	> 30	> 30
C[C@@]12CCC[C@@](C)(C(=O)O[C@@H]3O[C@H](CO)[C@@H](O)[C@H](O)[C@H]3O)[C@H]1[C@H](O)[C@H](O)[C@@]13C[C@H](CC[C@@H]21)[C@](O)(CO)C3 [PHARBOSIDE D]	25.2	28.7	14.3	17.2
C[C@@]12CCC[C@@](C)(C(=O)O)[C@H]1[C@H](O)[C@H](O)[C@@]13C[C@H](CC[C@@H]21)[C@](O)(CO[C@@H]1O[C@H](CO)[C@@H](O)[C@H](O)[C@H]1O)C3 [PHARBOSIDE E]	23.6	13.8	15.2	22.1
C[C@@]12CCC[C@@](C)(C(=O)O)[C@H]1[C@H](O)[C@H](O)[C@@]13C[C@H](CC[C@@H]21)[C@](CO)(O[C@@H]1O[C@H](CO)[C@@H](O)[C@H](O)[C@H]1O)C3 [PHARBOSIDE F]	> 30	> 30	> 30	> 30
C=C1C[C@]23C[C@@H]1CC[C@H]2[C@]1(C)CCC[C@@](C)(C(=O)O[C@@H]2O[C@H](CO)[C@@H](O)[C@H](O)[C@H]2O)C1[C@@H]3C=O (stereo partly drawn) [PHARBOSIDE G]	> 30	> 30	> 30	> 30
